Assay [1] in a line: Cytotoxicity against human NCI-H292 cells assessed as decrease in cell viability after 72 hrs by MTT assay. It is filed as functional, cell-based. Conditions: NCI-H292, 72 h. In short, it runs like this: (§1)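 Human NSCLC lines (ATCC) seeded at 2 × 10^3 cells/well, adhered overnight, then exposed 72 h to at least five concentrations of analogue in RPMI with ≤0.2% DMSO. MTT 0.5 mg/mL added for 4 h, formazan dissolved in DMSO, absorbance read at 570 nm. Viability relative to untreated cells. IC50 per experiment averaged over three independent triplicate runs on different days (mean ± SD). Cisplatin positive control.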

Assay [2] in a line: Cytotoxicity against human NCI-H460 cells assessed as decrease in cell viability after 72 hrs by MTT assay. It is filed as functional, cell-based. As to conditions: NCI-H460, 72 h. In short, it runs like this: as §1

This note sets out measurements from ChEMBL document CHEMBL3867436, “Chemistry of Renieramycins. 15. Synthesis of 22-O-Ester Derivatives of Jorunnamycin A and Their Cytotoxicity against Non-Small-Cell Lung Cancer Cells” (J Nat Prod, 2016).

As for `COC1=C(C)C(=O)C2=C(C1=O)[C@H]1[C@@H]3CC4=C(C(=O)C(OC)=C(C)C4=O)[C@H](COC(=O)/C=C/c4ccc([N+](=O)[O-])cc4)N3[C@@H](C#N)[C@H](C2)N1C`, the IC50 in assay [1] was found to be 22 nM; in assay [2], 14 nM.

With `COC1=C(C)C(=O)C2=C(C1=O)[C@H]1[C@@H]3CC4=C(C(=O)C(OC)=C(C)C4=O)[C@H](COC(=O)c4ccccc4C(F)(F)F)N3[C@@H](C#N)[C@H](C2)N1C`, the IC50 turned out to be 51 nM in assay [1] and 22 nM in assay [2].

`COC1=C(C)C(=O)C2=C(C1=O)[C@H]1[C@@H]3CC4=C(C(=O)C(OC)=C(C)C4=O)[C@H](COC(=O)/C=C/c4ccccc4Cl)N3[C@@H](C#N)[C@H](C2)N1C`: the IC50 worked out at 25 nM in assay [1] and 9 nM in assay [2].

Turning to `COC1=C(C)C(=O)C2=C(C1=O)[C@H]1[C@@H]3CC4=C(C(=O)C(OC)=C(C)C4=O)[C@H](COC(=O)/C=C/c4ccccc4)N3[C@@H](C#N)[C@H](C2)N1C`, the IC50 came out at 19 nM in assay [1] and 18 nM in assay [2].

Regarding `COC1=C(C)C(=O)C2=C(C1=O)[C@H]1[C@@H]3CC4=C(C(=O)C(OC)=C(C)C4=O)[C@H](COC(=O)c4ccc(C(F)(F)F)cc4)N3[C@@H](C#N)[C@H](C2)N1C`, the IC50 amounted to 60 nM in assay [1] and 24 nM in assay [2].

For the molecule `COC1=C(C)C(=O)C2=C(C1=O)[C@H]1[C@@H]3CC4=C(C(=O)C(OC)=C(C)C4=O)[C@H](COC(=O)c4ccccc4F)N3[C@@H](C#N)[C@H](C2)N1C`, the IC50 in assay [1] came out at 30 nM; in assay [2], 10 nM.

For the molecule `COC1=C(C)C(=O)C2=C(C1=O)[C@H]1[C@@H]3CC4=C(C(=O)C(OC)=C(C)C4=O)[C@H](CO)N3[C@@H](C#N)[C@H](C2)N1C`, the values for the IC50 in assay [1] and in assay [2] were 220 nM and 160 nM, respectively.

In the case of `COC1=C(C)C(=O)C2=C(C1=O)[C@H]1[C@@H]3CC4=C(C(=O)C(OC)=C(C)C4=O)[C@H](COC(=O)c4cccc(C(F)(F)F)c4)N3[C@@H](C#N)[C@H](C2)N1C`, the IC50 in assay [1] was 49 nM; in assay [2], 30 nM.

In the case of `COC1=C(C)C(=O)C2=C(C1=O)[C@H]1[C@@H]3CC4=C(C(=O)C(OC)=C(C)C4=O)[C@H](COC(=O)c4ccncc4)N3[C@@H](C#N)[C@H](C2)N1C`, the results for the IC50 in assay [1] and in assay [2] were 1.1 nM and 1.6 nM, respectively.

As to `COC1=C(C)C(=O)C2=C(C1=O)[C@H]1[C@@H]3CC4=C(C(=O)C(OC)=C(C)C4=O)[C@H](COC(=O)CC(F)(F)F)N3[C@@H](C#N)[C@H](C2)N1C`, the IC50 in assay [1] is 570 nM; in assay [2] it was 320 nM.

Regarding `COC1=C(C)C(=O)C2=C(C1=O)[C@H]1[C@@H]3CC4=C(C(=O)C(OC)=C(C)C4=O)[C@H](COC(=O)/C=C/c4c(F)c(F)c(F)c(F)c4F)N3[C@@H](C#N)[C@H](C2)N1C`, the IC50 in assay [1] turned out to be 21 nM; in assay [2], 69 nM.

Consider `COC1=C(C)C(=O)C2=C(C1=O)[C@H]1[C@@H]3CC4=C(C(=O)C(OC)=C(C)C4=O)[C@H](COC(=O)/C=C/c4cccc(F)c4)N3[C@@H](C#N)[C@H](C2)N1C`, for which the figures for the IC50 in assay [1] and in assay [2] were 11 nM and 9.8 nM, respectively.

Turning to `COC1=C(C)C(=O)C2=C(C1=O)[C@H]1[C@@H]3CC4=C(C(=O)C(OC)=C(C)C4=O)[C@H](COC(=O)/C=C/c4cccnc4)N3[C@@H](C#N)[C@H](C2)N1C`, the values for the IC50 in assay [1] and in assay [2] were 4.9 nM and 2.8 nM, respectively.

Regarding `COC1=C(C)C(=O)C2=C(C1=O)[C@H]1[C@@H]3CC4=C(C(=O)C(OC)=C(C)C4=O)[C@H](COC(=O)c4ccccn4)N3[C@@H](C#N)[C@H](C2)N1C`, the IC50 is 3.7 nM in assay [1] and 2.2 nM in assay [2].

For the molecule `COC1=C(C)C(=O)C2=C(C1=O)[C@H]1[C@@H]3CC4=C(C(=O)C(OC)=C(C)C4=O)[C@H](COC(=O)/C=C/c4ccncc4)N3[C@@H](C#N)[C@H](C2)N1C`, the IC50 in assay [1] and in assay [2] was 20 nM in each case.

Consider `COC1=C(C)C(=O)C2=C(C1=O)[C@H]1[C@@H]3CC4=C(C(=O)C(OC)=C(C)C4=O)[C@H](COC(=O)c4cccc(F)c4)N3[C@@H](C#N)[C@H](C2)N1C`, for which the IC50 was 18 nM in assay [1] and 11 nM in assay [2].

With `COC1=C(C)C(=O)C2=C(C1=O)[C@H]1[C@@H]3CC4=C(C(=O)C(OC)=C(C)C4=O)[C@H](COC(=O)c4cccnc4)N3[C@@H](C#N)[C@H](C2)N1C`, the IC50 in assay [1] came out at 6.4 nM; in assay [2] it was 6 nM.

With `COC1=C(C)C(=O)C2=C(C1=O)[C@H]1[C@@H]3CC4=C(C(=O)C(OC)=C(C)C4=O)[C@H](COC(=O)/C=C/c4ccc(F)cc4)N3[C@@H](C#N)[C@H](C2)N1C`, the concentration for half-maximal inhibition (IC50) in assay [1] came to 44 nM; in assay [2] it was 12 nM.

Take `COC1=C(C)C(=O)C2=C(C1=O)[C@H]1[C@@H]3CC4=C(C(=O)C(OC)=C(C)C4=O)[C@H](COC(=O)c4ccc(F)cc4)N3[C@@H](C#N)[C@H](C2)N1C`: the IC50 in assay [1] stood at 56 nM; in assay [2], 22 nM.

Regarding `C/C=C(/C)C(=O)OC[C@H]1C2=C(C[C@H]3[C@H]4C5=C(C[C@@H]([C@H](C#N)N13)N4C)C(=O)C(C)=C(OC)C5=O)C(=O)C(C)=C(OC)C2=O` [RENIERAMYCIN M], the IC50 in assay [1] amounted to 23 nM; in assay [2] it was 8.3 nM.
